The source made the active and inactive calls. No cut-off for these calls is given here.
Columns and labels:
[1] = target: GABA-A receptor; anion channel; test: Dissociation constant (Kd) determined in Scatchard analysis of 35[S]-TBPS binding.; type: protein-complex assay, Rattus norvegicus
Method in brief: (§1)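 Scatchard analysis of [35S]-TBPS binding to rat brain membranes, with compounds dissolved in DMSO at a final assay concentration of 0.25%. Run in triplicate with triplicate determinations per point. Kd and Bmax were taken from linear regression of Scatchard-transformed data. TBPS alone vs TBPS plus test compound was compared by Student's t test.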

[2] = target: T1, GABA-A receptor; anion channel (Rattus norvegicus) (UniProt O09028+P15431+P18506+P18508+P19969+P20236+P23574+P23576+P28471+P28473+P30191+P62813+P63079+P63138+Q91ZM7+Q9ES14); test: Maximal binding constant (Bmax) determined in Scatchard analysis of 35[S]-TBPS binding.; type: protein-complex assay; method in brief: as §1
[3] = target: T1, GABA-A receptor; anion channel (Rattus norvegicus); test: (§2) Percent response with 1 uM GABA relative to current produced by 1 uM GABA alone in rat hippocampal cells; type: functional, cell-based; conditions: Hippocampus
Method in brief: (§3)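 Whole-cell patch clamp on rat hippocampal cells. Current with 1 μM GABA plus 1 μM compound is expressed as percent of the current from 1 μM GABA alone.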

[4] = target: T1, GABA-A receptor; anion channel (Rattus norvegicus); test: Percent response without GABA relative to current produced by 1 uM GABA alone in rat hippocampal cells (gated current); type: functional, cell-based; conditions: Hippocampus
Method in brief: (§4)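 Whole-cell patch clamp on rat hippocampal cells. Current gated by 10 μM compound without GABA is expressed as percent of the current evoked by 1 μM GABA on the same cell.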

[5] = target: GABA-A receptor; anion channel; test: Inhibition of GABA-A receptor by displacement of 35[S]-TBPS; type: protein-complex assay, Rattus norvegicus
Method in brief: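 [35S]-TBPS displacement on rat brain membranes, with compounds dissolved in DMSO at a final assay concentration of 0.25%. IC50 was obtained by logistic analysis.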

[6] = target: Gamma-aminobutyric acid receptor subunit gamma-1 (Rattus norvegicus) (UniProt P23574); test: as §2; type: functional, cell-based; conditions: Hippocampus; method in brief: as §3
Gamma-aminobutyric acid receptor subunit gamma-1 (Rattus norvegicus), sequence (P23574 whole entry): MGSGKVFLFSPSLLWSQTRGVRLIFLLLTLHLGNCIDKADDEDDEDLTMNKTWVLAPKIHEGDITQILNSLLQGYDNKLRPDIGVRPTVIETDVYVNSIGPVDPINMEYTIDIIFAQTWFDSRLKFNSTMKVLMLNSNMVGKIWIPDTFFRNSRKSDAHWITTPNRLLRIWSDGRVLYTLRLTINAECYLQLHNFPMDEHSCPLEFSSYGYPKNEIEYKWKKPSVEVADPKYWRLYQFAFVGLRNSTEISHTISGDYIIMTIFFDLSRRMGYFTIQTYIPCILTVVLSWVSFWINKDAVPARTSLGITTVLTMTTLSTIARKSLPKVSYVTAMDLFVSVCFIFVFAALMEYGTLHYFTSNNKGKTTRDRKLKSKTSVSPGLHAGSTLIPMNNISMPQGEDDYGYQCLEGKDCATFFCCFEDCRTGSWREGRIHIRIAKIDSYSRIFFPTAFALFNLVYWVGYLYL

[7] = target: Gamma-aminobutyric acid receptor subunit gamma-1 (Rattus norvegicus) (UniProt P23574); test: Percent response without GABA relative to current produced by 1 uM GABA alone in rat hippocampal cells (No response); type: functional, cell-based; conditions: Hippocampus; method in brief: as §4

Row | Compound | Kd [1] [nM] | Bmax (pM (mg of protein)-1) [2] | Response [3] [%] | Activity [4] | IC50 [5] [µM] | Response [6] [%] | Activity [7]
1 | CC(=O)C1CC[C@H]2[C@@H]3CC[C@H]4C[C@H](O)CC[C@]4(C)[C@H]3CC[C@]12C (some centres not stated) | < 80 | 1.22 | 195 | 30 | 0.18 |  | 
2 | C[C@]12CCC3C[C@H](CCO)CCC3C1CCC2=O (some centres not stated) |  |  | 127 |  | 44.1 |  | 
3 | CC(=O)[C@H]1CCC2C3CC[C@@H](CCO)CC3CC[C@@]21C (some centres not stated) |  | 1.04 | 489 |  | 5.82 |  | 
4 | CC(=O)[C@@]1(C)CCC2C(CC[C@H]3C[C@H](O)CC[C@]23C)C1 (some centres not stated) |  |  | 108 |  | 7.06 |  | 
5 | C[C@]12CCC3C[C@H](CCO)CCC3C1CC[C@@H]2C#N (some centres not stated) |  |  |  |  | 4.5 | 346 | inactive
6 | CC(=O)C[C@@]1(C)CCC2C(CC[C@H]3C[C@H](O)CC[C@]23C)C1 (some centres not stated) |  | 1.15 | 113 | 1 | 3.98 |  | 
7 | C[C@]1(CC#N)CCC2C(CC[C@H]3C[C@H](O)CC[C@]23C)C1 (some centres not stated) |  |  | 106 | 8 | 3.27 |  | 

— ChEMBL document CHEMBL1126987, “Modulation of GABAA receptor function by benz[e]indenes and phenanthrenes” (J Med Chem, 1993)
